Test results taken from ChEMBL document CHEMBL1156279, “2-Cyano-3,10-dioxooleana-1,9(11)-dien-28-oic acid anhydride. A novel and highly potent anti-inflammatory and cytoprotective agent” (Bioorg Med Chem Lett, 2010).
Calls of active or inactive are those of the source. The rule behind the calls is not given here.

Experiments:
RAW264.7 = assay: Antiinflammatory activity against IFN-gamma-stimulated mouse RAW264.7 cells assessed as nitrite accumulation after 24 hrs by Griess reagent method; type: functional, cell-based; conditions: RAW264.7, 24 h
How it was run: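 RAW 264.7 cells co-treated with graded compound concentrations and interferon-γ (10 ng/mL) for 24 hours; nitric oxide in supernatants measured by Griess reaction. IC50 averaged over three experiments.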

[1] = target: T1, Heme oxygenase 1 (Mus musculus) (UniProt P14901); assay: Induction of HO1 in mouse RAW264.7 cells at 100 nM after 6 hrs by SDS-PAGE; type: cell-based
T1 sequence (whole entry): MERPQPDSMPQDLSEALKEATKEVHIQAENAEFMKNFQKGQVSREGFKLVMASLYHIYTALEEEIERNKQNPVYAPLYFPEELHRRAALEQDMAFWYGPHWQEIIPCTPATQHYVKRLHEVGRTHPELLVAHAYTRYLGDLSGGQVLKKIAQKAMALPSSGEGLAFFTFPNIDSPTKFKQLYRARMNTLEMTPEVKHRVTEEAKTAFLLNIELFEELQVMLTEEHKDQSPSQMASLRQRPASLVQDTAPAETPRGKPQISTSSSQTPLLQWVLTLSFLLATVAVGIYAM
How it was run: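 RAW 264.7 cells exposed to compounds at 100 nM for 6 hours. Total cell lysates resolved by SDS-PAGE, immunoblotted with HO-1 antibody, ECL detection.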

Liver = assay: Drug level in CD1 mouse liver at 2 umol, ip after 6 hrs by HPLC/MS; type: ADME, organism-based; conditions: in vivo
How it was run: (§1)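 Female CD-1 mice dosed i.p. with 2 µmol compound in DMSO–cremophor–PBS (1:1:8). Sacrificed 6 hours later; liver, lung, whole blood and plasma collected for compound levels (tissue µmol/kg, blood/plasma µM).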

[2] = Drug uptake in CD1 mouse plasma at 2 umol, ip after 6 hrs by HPLC/MS; type: ADME, organism-based; conditions: read-out: Drug uptake; how it was run: as §1
Lung = assay: Drug level in CD1 mouse lung at 2 umol, ip after 6 hrs by HPLC/MS; type: ADME, organism-based; conditions: in vivo; how it was run: as §1
[3] = Drug level in CD1 mouse whole blood at 2 umol, ip after 6 hrs by HPLC/MS; type: ADME, organism-based; conditions: read-out: Drug uptake; how it was run: as §1
[4] = Stability assessed as compound remaining after 24 hrs in presence of in 10% fetal bovine serum; type: ADME; conditions: cattle
How it was run: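 Compound incubated in RAW 264.7 cell growth medium (RPMI with 10% fetal bovine serum) at 37 °C. Percentage of material remaining followed over time up to 24 h.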

Mus musculus = assay: Induction of HO1 in CD1 mouse liver at 2 umol, ip after 6 hrs by SDS-PAGE; type: functional, organism-based
How it was run: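 CD-1 mice, 4 per group, given a single 2 µmol i.p. injection. Livers harvested after 6 h and homogenized. Lysates separated by SDS-PAGE, probed with HO-1 antibodies and developed by ECL.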

Which results are given for C=C(C)[C@@H]1CC[C@]2(C(=O)OC(=O)[C@]34CC[C@@H](C(=C)C)[C@@H]3[C@H]3CC[C@@H]5[C@@]6(C)C=C(C#N)C(=O)C(C)(C)[C@@H]6CC[C@@]5(C)[C@]3(C)CC4)CC[C@]3(C)[C@H](CC[C@@H]4[C@@]5(C)C=C(C#N)C(=O)C(C)(C)[C@@H]5CC[C@]43C)[C@@H]12 [LUPANE ANHYDRIDE]?
IC50 (RAW264.7): > 10000 nM; Activity [1]: inactive

For C=C(C)[C@@H]1CC[C@]2(C(=O)O)CC[C@]3(C)[C@H](CC[C@@H]4[C@@]5(C)C=C(C#N)C(=O)C(C)(C)[C@@H]5CC[C@]43C)[C@@H]12, which Activity [1] is on record?
Its Activity is “Active”.

Which results are given for CC1(C)CC[C@]2(C(=O)O)CC[C@]3(C)[C@H](C(=O)C=C4[C@@]5(C)C=C(C#N)C(=O)C(C)(C)[C@@H]5CC[C@]43C)[C@@H]2C1 [BARDOXOLONE]?
Drug uptake (Liver): 0.041 µmol/kg; IC50 (RAW264.7): 28.3 nM; concentration at 6 h [2]: 2 µM; Drug uptake (Lung): 0.018 µmol/kg; concentration at 6 h [3]: 19 µM; Activity [1]: Active

Which Drug uptake (Liver) does the source give for CC1(C)CC[C@]2(C(=O)OC(=O)[C@]34CCC(C)(C)C[C@H]3[C@H]3C(=O)C=C5[C@@]6(C)C=C(C#N)C(=O)C(C)(C)[C@@H]6CC[C@@]5(C)[C@]3(C)CC4)CC[C@]3(C)[C@H](C(=O)C=C4[C@@]5(C)C=C(C#N)C(=O)C(C)(C)[C@@H]5CC[C@]43C)[C@@H]2C1 here?
Its Drug uptake is 0.045 µmol/kg.

And the IC50 (RAW264.7)?
Its IC50 is 14.7 nM.

And the concentration at 6 h [2]?
The concentration at 6 h was 43 µM.

What about the Activity [4] of the same compound?
The Activity was “Active”.

And the Drug uptake (Lung)?
The Drug uptake was 0.031 µmol/kg.

And the concentration at 6 h [3]?
Its concentration at 6 h is 52 µM.

What about the Activity [1] of the same compound?
The Activity was “Active”.

And the Activity (Mus musculus)?
The Activity was “Active”.
